{"source": "paper PMC11840607", "about": "(ACS Omega, 2025)", "key": {"[1]": {"system": "A549 cells", "experiment": "MTT antiproliferative assay, A549", "type": "cell-based, human", "conditions": "ratio of IC50 BEAS-2B to A549", "outline": "(§1)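 Cell culture: A549, PC9 and normal lung epithelial BEAS-2B in DMEM with 10% FBS and penicillin/streptomycin/amphotericin B; H1975 in RPMI-1640 with 10% FBS; all at 37 °C, 5% CO2. Log-phase cells seeded at 3 × 10^3/well overnight, then exposed to graded compound concentrations or DMSO for 72 h. MTT added for 4 h in the dark, crystals dissolved in DMSO, absorbance read at 490 nm; three parallel experiments.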"}, "[2]": {"system": "H1975 cells", "experiment": "MTT antiproliferative assay, H1975", "type": "cell-based, human", "conditions": "ratio of IC50 BEAS-2B to H1975", "outline": "as §1"}, "[3]": {"system": "A549 spheroids", "experiment": "3D spheroid cell inhibition assay", "type": "cell-based, human", "conditions": "treated every 3 days", "outline": "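A549 cells seeded at 20 000 cells/well in ultralow-attachment U-bottom wells to form tumor spheroids. Once formed, spheroids were exposed to the indicated concentrations of test compound, renewed every 3 days. Spheroids were photographed under a microscope to document growth and morphology.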"}, "[4]": {"system": "A549 cells", "experiment": "Annexin V-FITC/PI apoptosis assay, flow cytometry", "type": "cell-based, human", "conditions": "48 h, control 2.64%", "outline": "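A549 cells seeded at 1 × 10^5 per well in 6-well plates and left overnight. They were then treated with test compound for 48 h, collected by PBS rinsing and stained with Annexin V-FITC and PI for 15 min at room temperature in the dark. Apoptotic fractions were read by flow cytometry; mean ± SD, n = 3.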"}, "[5]": {"system": "p-PI3K, p-AKT", "experiment": "Western blot of PI3K and AKT", "type": "cell-based, human", "conditions": "48 h", "outline": "(§2)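 Cells treated with the indicated concentrations of test compound for 48 h. Lysates were heat-denatured at 104 °C for 12 min, protein measured by BCA, and equal amounts run on SDS-PAGE and transferred to PVDF. Membranes were blocked 1 h with 5% BSA or milk, incubated with primary antibody overnight at 4 °C, then secondary 2 h at room temperature. Detection by ECL; bands quantified by densitometry.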"}, "[6]": {"system": "mitochondrial membrane potential", "experiment": "Mitochondrial membrane potential, JC-1, flow cytometry", "type": "cell-based", "conditions": "control 19.25%", "outline": "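Cells in six-well plates were stained with JC-1 working solution, prepared per kit, for 20 min at 37 °C. After a PBS wash, mitochondrial membrane potential was measured by flow cytometry and also viewed by fluorescence microscopy.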"}, "[7]": {"system": "A549 cells", "experiment": "Cell cycle analysis, PI staining, flow cytometry", "type": "cell-based, human", "conditions": "A549, 48 h", "outline": "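A549 cells were exposed to a range of test compound concentrations for 48 h. They were then washed in cold PBS, fixed in precooled 70% ethanol and held overnight at −20 °C. After a PBS wash, cells were stained for 30 min at room temperature in the dark with PI (50 μg/mL) plus RNase A (100 μg/mL). DNA content was read by flow cytometry.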"}, "[8]": {"system": "cleaved-caspase 9, Bax, Bcl-2", "experiment": "Western blot of apoptosis-related proteins", "type": "cell-based, human", "conditions": "A549, 48 h", "outline": "as §2"}, "[9]": {"system": "ALK, p-ALK", "experiment": "Western blot of ALK and p-ALK", "type": "cell-based, human", "conditions": "A549, 48 h", "outline": "(§3)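 A549 cells were exposed to the indicated test compound concentrations for 48 h, then lysed and heat-denatured at 104 °C for 12 min. Protein was quantified by BCA, and equal amounts were resolved by SDS-PAGE onto PVDF. Membranes were blocked 1 h (5% BSA or skim milk), given primary antibody overnight at 4 °C, washed in TBST, given secondary antibody 2 h at room temperature, and imaged by ECL.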"}, "[10]": {"system": "ALK", "experiment": "Proteome Profiler Human Phospho-RTK Array", "type": "cell-based", "conditions": "A549, 2.0 μM, 24 h", "outline": "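A549 cells were treated with test compound (2.0 μM) or left untreated for 24 h, then lysed in buffer with protease and phosphatase inhibitors. Protein was measured by Bradford. Arrays covering 49 phospho-RTKs were blocked for 1 h, then incubated with 450 μg lysate overnight at 4 °C. After three washes, arrays were probed for 2 h with anti-phospho-tyrosine-HRP and developed by chemiluminescence.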"}, "[11]": {"system": "p27, p21, CDK2, p-Rb", "experiment": "Western blot of G1 phase associated proteins", "type": "cell-based, human", "conditions": "A549, 0.5 to 2.0 μM, 48 h", "outline": "as §3"}}, "data": [{"smiles": "CN(C)CCn1cnc2ccc(-c3ccc4sc(NC(=O)Nc5ccc(F)cc5)nc4c3)cc2c1=O", "note": "[Compound 38]", "values": [{"measurement": "selectivity (fold) A549 vs BEAS-2B", "setting": "[1]", "value": 1.30, "unit": "fold"}, {"measurement": "selectivity (fold) H1975 vs BEAS-2B", "setting": "[2]", "value": 0.92, "unit": "fold"}]}, {"smiles": "CCCn1cnc2ccc(-c3ccc4sc(NC(=O)Nc5ccc(F)cc5)nc4c3)cc2c1=O", "note": "[Compound 45]", "values": [{"measurement": "growth of A549 tumor spheres", "setting": "[3]", "value": "can inhibit the growth of tumor spheres"}, {"measurement": "annexin V positive cells (Q2-4)", "setting": "[4]; A549, 2.0 μM", "value": 7.13, "unit": "%"}, {"measurement": "annexin V positive cells (Q2-4)", "setting": "[4]; A549, 4.0 μM", "value": 20.36, "unit": "%"}, {"measurement": "p-AKT protein expression", "setting": "[5]", "value": "inhibited the protein expression"}, {"measurement": "p-PI3K protein expression", "setting": "[5]", "value": "inhibited the protein expression"}, {"measurement": "JC-1 M2 fraction (change of Δψm)", "setting": "[6]; 0.25 μM", "value": 47.72, "unit": "%"}, {"measurement": "JC-1 M2 fraction (change of Δψm)", "setting": "[6]; 0.5 μM", "value": 51.16, "unit": "%"}, {"measurement": "JC-1 M2 fraction (change of Δψm)", "setting": "[6]; 1.0 μM", "value": 60.52, "unit": "%"}, {"measurement": "cell cycle distribution", "setting": "[7]", "value": "induced cell cycle arrest at the G1 phase in a concentration-dependent manner"}, {"measurement": "Bax level", "setting": "[8]", "value": "increased in a concentration-dependent manner"}, {"measurement": "Bcl-2 level", "setting": "[8]", "value": "decreased"}, {"measurement": "cleaved-caspase 9 level", "setting": "[8]", "value": "increased in a concentration-dependent manner"}, {"measurement": "phosphorylation level of ALK (Western blot)", "setting": "[9]", "value": "reduces the phosphorylation levels of ALK"}, {"measurement": "total protein level of ALK (Western blot)", "setting": "[9]", "value": "decreases the total protein levels of ALK"}, {"measurement": "selectivity (fold) A549 vs BEAS-2B", "setting": "[1]", "value": 7.10, "unit": "fold"}, {"measurement": "selectivity (fold) H1975 vs BEAS-2B", "setting": "[2]", "value": 5.80, "unit": "fold"}, {"measurement": "phosphorylation level of ALK (Phospho-RTK array)", "setting": "[10]", "value": "reduced the phosphorylation levels of ALK"}, {"measurement": "CDK2 expression level", "setting": "[11]", "value": "reduced in a concentration-dependent manner"}, {"measurement": "p21 expression level", "setting": "[11]", "value": "markedly upregulated in a dose-dependent manner"}, {"measurement": "p27 expression level", "setting": "[11]", "value": "markedly upregulated in a dose-dependent manner"}, {"measurement": "p-Rb expression level", "setting": "[11]", "value": "reduced in a concentration-dependent manner"}]}, {"smiles": "CC(=O)O[C@H]1C(=O)[C@@]2(C)[C@H]([C@H](OC(=O)c3ccccc3)[C@]3(O)C[C@H](OC(=O)[C@H](O)[C@@H](NC(=O)c4ccccc4)c4ccccc4)C(C)=C1C3(C)C)[C@]1(OC(C)=O)CO[C@@H]1C[C@@H]2O", "note": "[paclitaxel, reference compound]", "values": [{"measurement": "selectivity (fold) A549 vs BEAS-2B", "setting": "[1]", "value": 0.42, "unit": "fold"}, {"measurement": "selectivity (fold) H1975 vs BEAS-2B", "setting": "[2]", "value": 3.28, "unit": "fold"}]}]}
